Experimental data published in ChEMBL document CHEMBL1799953, “Backbone cyclic peptide inhibitors of protein kinase B (PKB/Akt)” (J Med Chem, 2011).
*1 amine or outer side, *2 acyl side, *3 side chain or, on linkers, in order; H or OH if unused. Where a SMILES comes first, the peptide text is derived from it. Bridges are numbered along the chain shown (N, C = ends). [ ]: non-standard residue; d: D form. N(6-aminohexyl)Gly = O=C(CN(CCCCCCN[*:3])[*:1])[*:2]; NGly(3-aminopropyl) = O=C(CN(CCCN[*:3])[*:1])[*:2]; N(2-Aminoethyl)Gly = O=C(CN(CCN[*:3])[*:1])[*:2]; Heptanedioyl = O=C(CCCCCC(=O)[*:2])[*:1]; Adipoyl = O=C(CCCCC(=O)[*:2])[*:1]; Glutaryl = O=C(CCCC(=O)[*:2])[*:1]; Gly(N-(CH2)6NH2) = NCCCCCCNCC(=O)O; Gly(N-2-aminoethyl) = NCCNCC(=O)O; Gly(N(CH2)3NH2) = NCCCNCC(=O)O; Suc = O=C(CCC(=O)[*:2])[*:1]; hLeu = CC(C)CC[C@H](N)C(=O)O; Nle = CCCC[C@H](N)C(=O)O; Nva = CCC[C@H](N)C(=O)O; Dap = NC[C@H](N)C(=O)O; CO = O=C([*:1])[*:2]; Nlys = NCCCCNCC(=O)O

molecular target: RAC-alpha serine/threonine-protein kinase (Homo sapiens, UniProt P31749); assay: Inhibition of Akt using RPRTSSF peptide and [gamma32]ATP at 5 uM by cell-free radioactive assay relative to control
In short: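 Cell-free 32P kinase assay: HisΔPHPKBEEEFlag (0.005 units, one-step Ni-NTA partial purification), 50 mM Hepes pH 7.4, 0.1 mM EGTA, 0.1% 2-mercaptoethanol, 10 mM magnesium acetate, 3 μM RPRTSSF substrate, 10 μM [γ32P]ATP (1 μCi/well). Inhibitor at 5 μM. Activity loss expressed as percent of uninhibited reaction.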

Sequence of RAC-alpha serine/threonine-protein kinase (P31749 whole entry): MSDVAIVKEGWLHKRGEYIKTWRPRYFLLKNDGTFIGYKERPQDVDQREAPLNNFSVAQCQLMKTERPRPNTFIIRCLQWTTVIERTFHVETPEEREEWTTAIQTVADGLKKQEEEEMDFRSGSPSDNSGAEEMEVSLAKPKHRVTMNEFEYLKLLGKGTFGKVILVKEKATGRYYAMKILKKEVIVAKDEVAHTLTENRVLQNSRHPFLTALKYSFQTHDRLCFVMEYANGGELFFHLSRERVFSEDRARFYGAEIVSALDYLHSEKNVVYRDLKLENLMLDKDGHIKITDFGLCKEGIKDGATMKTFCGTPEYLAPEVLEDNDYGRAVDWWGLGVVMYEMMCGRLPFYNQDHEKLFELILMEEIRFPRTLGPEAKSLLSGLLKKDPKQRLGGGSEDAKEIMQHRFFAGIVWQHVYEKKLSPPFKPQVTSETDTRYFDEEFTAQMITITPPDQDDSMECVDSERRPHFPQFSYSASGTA

SMILES	inhibition [%]
CCCC[C@H](NC(=O)[C@@H](N)CCCNC(=N)N)C(=O)N[C@@H](CCCNC(=N)N)C(=O)N[C@@H](CCC)C(=O)N[C@@H](Cc1ccc(O)cc1)C(=O)N[C@@H](CN)C(=O)N[C@@H](CCC(C)C)C(N)=O (H-R[Nle]R[Nva]Y[Dap][hLeu]-NH2)	82
CCC[C@H](NC(=O)[C@H](CCCNC(=N)N)NC(=O)[C@H](CCC)NC(=O)[C@@H](N)CCCNC(=N)N)C(=O)N[C@@H](Cc1ccc(O)cc1)C(=O)N[C@@H](CN)C(=O)N[C@@H](CCC(C)C)C(N)=O (H-R[Nva]R[Nva]Y[Dap][hLeu]-NH2)	80
CCC[C@H](NC(=O)[C@H](CCCNC(=N)N)NC(=O)CNCCCN)C(=O)N[C@@H](Cc1ccc(O)cc1)C(=O)N[C@@H](CN)C(=O)N[C@@H](CCC(C)C)C(=O)N(CCN)CC(N)=O (H-[Gly(N(CH2)3NH2)]R[Nva]Y[Dap][hLeu][Gly(N-2-aminoethyl)]-NH2)	63
CCC[C@H](NC(=O)[C@H](CCCNC(=N)N)NC(=O)CNCCN)C(=O)N[C@@H](Cc1ccc(O)cc1)C(=O)N[C@@H](CN)C(=O)N[C@@H](CCC(C)C)C(=O)N(CCN)CC(N)=O (H-[Gly(N-2-aminoethyl)]R[Nva]Y[Dap][hLeu][Gly(N-2-aminoethyl)]-NH2)	67
CCC[C@H](NC(=O)[C@H](CCCNC(=N)N)NC(=O)CNCCCCCCN)C(=O)N[C@@H](Cc1ccc(O)cc1)C(=O)N[C@@H](CN)C(=O)N[C@@H](CCC(C)C)C(=O)N(CCN)CC(N)=O (H-[Gly(N-(CH2)6NH2)]R[Nva]Y[Dap][hLeu][Gly(N-2-aminoethyl)]-NH2)	64
CCC[C@H](NC(=O)[C@H](CCCNC(=N)N)NC(=O)CNCCCCN)C(=O)N[C@@H](Cc1ccc(O)cc1)C(=O)N[C@@H](CN)C(=O)N[C@@H](CCC(C)C)C(=O)N(CCN)CC(N)=O (H-[Nlys]R[Nva]Y[Dap][hLeu][Gly(N-2-aminoethyl)]-NH2)	66
CCC[C@@H]1NC(=O)[C@H](CCCNC(=N)N)NC(=O)[C@@H]2CCCN2C(=O)[C@H](CCCNC(=N)N)NC(=O)CCCCC(=O)NCCCCCCN(CC(N)=O)C(=O)[C@H](CCC(C)C)NC(=O)[C@H](CN)NC(=O)[C@H](Cc2ccc(O)cc2)NC1=O (RPR[Nva]Y[Dap][hLeu][N(6-aminohexyl)Gly]-NH2; linker N-8 via Adipoyl)	30
CCC[C@@H]1NC(=O)[C@H](CCCNC(=N)N)NC(=O)[C@@H]2CCCN2C(=O)[C@H](CCCNC(=N)N)NC(=O)CCCC(=O)NCCCCCCN(CC(N)=O)C(=O)[C@H](CCC(C)C)NC(=O)[C@H](CN)NC(=O)[C@H](Cc2ccc(O)cc2)NC1=O (RPR[Nva]Y[Dap][hLeu][N(6-aminohexyl)Gly]-NH2; linker N-8 via Glutaryl)	32
CCC[C@@H]1NC(=O)[C@H](CCCNC(=N)N)NC(=O)[C@@H]2CCCN2C(=O)[C@H](CCCNC(=N)N)NC(=O)CCCCCC(=O)NCCCCCCN(CC(N)=O)C(=O)[C@H](CCC(C)C)NC(=O)[C@H](CN)NC(=O)[C@H](Cc2ccc(O)cc2)NC1=O (RPR[Nva]Y[Dap][hLeu][N(6-aminohexyl)Gly]-NH2; linker N-8 via Heptanedioyl)	30

Next, values leading:

inhibition [%]	SMILES
98	CCC[C@@H]1NC(=O)[C@H](CCCNC(=N)N)NC(=O)CN(C(=O)[C@@H](N)CCCNC(=N)N)CCNC(=O)NCCCCN(CC(N)=O)C(=O)[C@H](CCC(C)C)NC(=O)[C@H](CN)NC(=O)[C@H](Cc2ccc(O)cc2)NC1=O (H-R[N(2-Aminoethyl)Gly]R[Nva]Y[Dap][hLeu][Nlys]-NH2; linker 2-8 via CO)
68	CCC[C@@H]1NC(=O)[C@H](CCCNC(=N)N)NC(=O)CN(C(=O)[C@@H](N)CCCNC(=N)N)CCCCCCNC(=O)NCCN(CC(N)=O)C(=O)[C@H](CCC(C)C)NC(=O)[C@H](CN)NC(=O)[C@H](Cc2ccc(O)cc2)NC1=O (H-R[N(6-aminohexyl)Gly]R[Nva]Y[Dap][hLeu][N(2-Aminoethyl)Gly]-NH2; linker 2-8 via CO)
39	CCC[C@@H]1NC(=O)[C@H](CCCNC(=N)N)NC(=O)CN(C(=O)[C@@H](N)CCCNC(=N)N)CCCCCCNC(=O)NCCCCCCN(CC(N)=O)C(=O)[C@H](CCC(C)C)NC(=O)[C@H](CN)NC(=O)[C@H](Cc2ccc(O)cc2)NC1=O (H-R[N(6-aminohexyl)Gly]R[Nva]Y[Dap][hLeu][N(6-aminohexyl)Gly]-NH2; linker 2-8 via CO)
100	CCC[C@@H]1NC(=O)[C@H](CCCNC(=N)N)NC(=O)CN(C(=O)[C@@H](N)CCCNC(=N)N)CCCCCCNC(=O)NCCCCN(CC(N)=O)C(=O)[C@H](CCC(C)C)NC(=O)[C@H](CN)NC(=O)[C@H](Cc2ccc(O)cc2)NC1=O (H-R[N(6-aminohexyl)Gly]R[Nva]Y[Dap][hLeu][Nlys]-NH2; linker 2-8 via CO)
54	CCC[C@@H]1NC(=O)[C@H](CCCNC(=N)N)NC(=O)CN(C(=O)[C@@H](N)CCCNC(=N)N)CCCNC(=O)NCCN(CC(N)=O)C(=O)[C@H](CCC(C)C)NC(=O)[C@H](CN)NC(=O)[C@H](Cc2ccc(O)cc2)NC1=O (H-R[NGly(3-aminopropyl)]R[Nva]Y[Dap][hLeu][N(2-Aminoethyl)Gly]-NH2; linker 2-8 via CO)
98	CCC[C@@H]1NC(=O)[C@H](CCCNC(=N)N)NC(=O)CN(C(=O)[C@@H](N)CCCNC(=N)N)CCCNC(=O)NCCCN(CC(N)=O)C(=O)[C@H](CCC(C)C)NC(=O)[C@H](CN)NC(=O)[C@H](Cc2ccc(O)cc2)NC1=O (H-R[NGly(3-aminopropyl)]R[Nva]Y[Dap][hLeu][NGly(3-aminopropyl)]-NH2; linker 2-8 via CO)
92	CCC[C@@H]1NC(=O)[C@H](CCCNC(=N)N)NC(=O)CN(C(=O)[C@@H](N)CCCNC(=N)N)CCCNC(=O)NCCCCN(CC(N)=O)C(=O)[C@H](CCC(C)C)NC(=O)[C@H](CN)NC(=O)[C@H](Cc2ccc(O)cc2)NC1=O (H-R[NGly(3-aminopropyl)]R[Nva]Y[Dap][hLeu][Nlys]-NH2; linker 2-8 via CO)
84	CCC[C@@H]1NC(=O)[C@H](CCCNC(=N)N)NC(=O)CN(C(=O)[C@@H](N)CCCNC(=N)N)CCCCNC(=O)NCCN(CC(N)=O)C(=O)[C@H](CCC(C)C)NC(=O)[C@H](CN)NC(=O)[C@H](Cc2ccc(O)cc2)NC1=O (H-R[Nlys]R[Nva]Y[Dap][hLeu][N(2-Aminoethyl)Gly]-NH2; linker 2-8 via CO)
94	CCC[C@@H]1NC(=O)[C@H](CCCNC(=N)N)NC(=O)CN(C(=O)[C@@H](N)CCCNC(=N)N)CCCCNC(=O)NCCCCCCN(CC(N)=O)C(=O)[C@H](CCC(C)C)NC(=O)[C@H](CN)NC(=O)[C@H](Cc2ccc(O)cc2)NC1=O (H-R[Nlys]R[Nva]Y[Dap][hLeu][N(6-aminohexyl)Gly]-NH2; linker 2-8 via CO)
54	CCC[C@@H]1NC(=O)[C@H](CCCNC(=N)N)NC(=O)CN(C(=O)[C@@H](N)CCCNC(=N)N)CCCCNC(=O)NCCCN(CC(N)=O)C(=O)[C@H](CCC(C)C)NC(=O)[C@H](CN)NC(=O)[C@H](Cc2ccc(O)cc2)NC1=O (H-R[Nlys]R[Nva]Y[Dap][hLeu][NGly(3-aminopropyl)]-NH2; linker 2-8 via CO)
25	CCC[C@@H]1NC(=O)[C@H](CCCNC(=N)N)NC(=O)[C@@H]2CCCN2C(=O)[C@H](CCCNC(=N)N)NC(=O)CCC(=O)NCCCCCCN(CC(N)=O)C(=O)[C@H](CCC(C)C)NC(=O)[C@H](CN)NC(=O)[C@H](Cc2ccc(O)cc2)NC1=O (RPR[Nva]Y[Dap][hLeu][N(6-aminohexyl)Gly]-NH2; linker N-8 via Suc)
